Measured values collected from several papers.
RPS6KA3: Ribosomal protein S6 kinase alpha-3 (RPS6KA3, Homo sapiens, UniProt P51812)
RPS6KA3 C-terminal kinase domain: Ribosomal protein S6 kinase alpha-3, C-terminal kinase domain (RPS6KA3, Homo sapiens, UniProt P51812)
RPS6KA3 N-terminal kinase domain: Ribosomal protein S6 kinase alpha-3, N-terminal kinase domain (RPS6KA3, Homo sapiens, UniProt P51812)

CC/C(=N\NC(=O)NCc1cccc(O)c1)c1ccc(O)c(C)c1O
inhibition (RPS6KA3; enzyme activity, inhibitor; 0.1 µM): 79.5%

Cc1ccc(C(=O)Nc2ccc(CN3CCN(C)CC3)c(C(F)(F)F)c2)cc1C#Cc1cnc2cccnn12
activity vs control (RPS6KA3; enzyme activity, inhibitor; 23.5 nM): 82%

CCCOc1ccc([C@@H]2[C@@H](C(=O)O)[C@H](c3ccc4c(c3)OCO4)CN2CC(=O)Nc2c(CC)cccc2CC)cc1
remaining binding (RPS6KA3 C-terminal kinase domain; cell-free assay, competition with immobilised ligand; 1 µM): 76%

COc1cc(Nc2cnc(C#N)c(O[C@H](C)CN(C)C)n2)ncc1-c1cnn(C)c1
remaining activity (RPS6KA3; enzyme activity, inhibitor, radiometric; 10 µM): 34%

F[C@@H]1CCN(c2nccc(-c3cnn4ncccc34)n2)C1
remaining binding (RPS6KA3 C-terminal kinase domain; binding, competition with immobilised ligand; 1 µM): 100%

CN(C)C1CCN(CC#Cc2nn(C3CCCC3)c3nc(NCc4ccccc4)ncc23)C1 (stereo not drawn)
inhibition (RPS6KA3; enzyme activity, inhibitor, FRET; 0.1 µM): 5%

Nc1nc(NC2CCCCC2)sc1C(=O)c1ccccc1
remaining activity (RPS6KA3; enzyme activity, inhibitor; 10 µM): 85%

O=C1Nc2ccc(Cl)cc2C1=Cc1cc(Cl)c(O)c(Cl)c1
remaining signal (RPS6KA3; cell-free assay; 0.5 µM): 96%

FC(F)c1nc2ccccc2n1-c1nc(N2CCOCC2)nc(N2CCOCC2)n1
remaining activity (RPS6KA3; enzyme activity, inhibitor; 10 µM): 83%

Nc1nc(Nc2ccccc2)sc1C(=O)c1c(F)cccc1F
remaining activity (RPS6KA3; enzyme activity, inhibitor; 10 µM): 38%

COc1ccnn2ncc(-c3ccnc(N(C)C)n3)c12
remaining binding (RPS6KA3 C-terminal kinase domain; binding, competition with immobilised ligand; 1 µM): 100%

Cc1ccc(Nc2nccc(N(C)c3ccc4c(C)n(C)nc4c3)n2)cc1S(N)(=O)=O
inhibition (RPS6KA3; enzyme activity, inhibitor; 0.3 µM): 31%

O=C(Nc1cnn(-c2csc(C(=O)NC3COC3)c2)c1)Nc1c(F)cccc1Cl
remaining activity (RPS6KA3; enzyme activity, inhibitor; 5 µM): 79.9%

CNCc1ccccc1-c1csc([C@H](C)Nc2nc(C)nc3cc(OC)c(OC)cc23)c1
remaining binding (RPS6KA3 C-terminal kinase domain; cell-free assay, competition with immobilised ligand; 1 µM): 78%

CNc1cc(Oc2cc(C(=O)Nc3cc(N4CCN(C)CC4)cc(C(F)(F)F)c3)ccc2C)ncn1
inhibition (RPS6KA3 C-terminal kinase domain; target engagement in cells, inhibitor, chemoproteomics; Huh-7; 1 µM): -50.6%

C[C@@H]1CCN(c2nccc(-c3cnn4ncccc34)n2)C1
remaining binding (RPS6KA3 C-terminal kinase domain; binding, competition with immobilised ligand; 1 µM): 98%

Nc1ncnc2occ(-c3ccc(NC(=O)Nc4cc(C(F)(F)F)ccc4F)cc3)c12
remaining signal (RPS6KA3 N-terminal kinase domain; cell-free assay, inhibitor; 20 µM): 0.4%

N[C@@H]1CCN(c2nccc(-c3cnn4ncccc34)n2)C1
remaining binding (RPS6KA3 N-terminal kinase domain; binding, competition with immobilised ligand; 1 µM): 100%

COc1cc(/C=C/C(=O)CC(=O)/C=C/c2ccc(O)c(OC)c2)ccc1O
activity vs control (RPS6KA3; enzyme activity, inhibitor; 1 µM): 66%

CN(C)C(=O)Cn1cc(-c2nc([C@@](C)(c3ccc(-c4cnc(N)nc4)cc3)C3CC3)no2)cn1
remaining binding (RPS6KA3 N-terminal kinase domain; cell-free assay, competition with immobilised ligand; 1 µM): 83%

CC(C)(C)c1nc(-c2cccc(NS(=O)(=O)c3c(F)cccc3F)c2F)c(-c2ccnc(N)n2)s1
remaining activity (RPS6KA3; enzyme activity, inhibitor, radiometric; 1 µM): 77%

O=C(NC[C@@H]1[C@H]2CN(C(=O)OCc3cc(C(F)(F)F)cc(C(F)(F)F)c3)C[C@@H]12)c1ccc2[nH]nnc2c1
remaining binding (RPS6KA3 N-terminal kinase domain; cell-free assay, competition with immobilised ligand; 1 µM): 94%

CCN(CC)c1ccc(C2=NNC(=O)CC2C)cc1[N+](=O)[O-] (stereo not drawn)
remaining activity (RPS6KA3; enzyme activity, inhibitor; 10 µM): 100%

CNC(=O)c1cc(Oc2ccc(NC(=O)Nc3ccc(Cl)c(C(F)(F)F)c3)cc2)ccn1
inhibition (RPS6KA3; enzyme activity, inhibitor; 0.3 µM): 22%

CCOc1cc(-c2nncn2C)ccc1Nc1ncc2cc(C)nc(NCC(C)(C)C)c2n1
inhibition (RPS6KA3; enzyme activity, inhibitor, FRET; 1 µM): 18%

COc1ccc2c(c1)O[C@@H](c1ccc(OC)c(OC)c1)C[C@H]2NC(=O)C1(c2ccc3c(c2)OC(F)(F)O3)CC1
remaining binding (RPS6KA3 C-terminal kinase domain; cell-free assay, competition with immobilised ligand; 1 µM): 100%

CN(c1nccc(-c2cnn3ncccc23)n1)C1CC1
remaining binding (RPS6KA3 N-terminal kinase domain; binding, competition with immobilised ligand; 1 µM): 100%

CCCCNc1ncc2c(-c3ccc(F)cc3)nn(C[C@H]3CC[C@H](N)CC3)c2n1
inhibition (RPS6KA3 N-terminal kinase domain; target engagement in cells, inhibitor, chemoproteomics; 20 mM): 32.6%

Cn1cncc1C1=CN(c2ncnc3[nH]cnc23)CCS1
inhibition (RPS6KA3; enzyme activity, inhibitor, radiometric; 50 nM): 12.3%

C[C@H](NC(=O)c1cnc2n1[C@](C)(Cc1ccc(C#N)cc1)C(=O)N2c1cc(Cl)c(F)c(Cl)c1)C(=O)NC1(c2ccccn2)CC1
remaining binding (RPS6KA3 C-terminal kinase domain; cell-free assay, competition with immobilised ligand; 1 µM): 100%

Cc1sc(C(=O)NC2COC2)cc1-n1cc(NC(=O)Nc2c(F)cccc2Cl)cn1
remaining activity (RPS6KA3; enzyme activity, inhibitor; 10 µM): 73%

CC1=C(C#N)[C@@H](c2ccc3[nH]nc(C)c3c2)C(C#N)=C(c2ccc(Cl)cc2)N1
remaining binding (RPS6KA3 C-terminal kinase domain; cell-free assay, competition with immobilised ligand; 1 µM): 86.2%

Clc1ccc(Nc2nnc(Cc3ccncc3)c3ccccc23)cc1
remaining signal (RPS6KA3; cell-free assay; 0.5 µM): 101%

c1ccc(CNc2nc(N3CCOc4ccccc43)nc3c2CCCC3)cc1
inhibition (RPS6KA3 N-terminal kinase domain; target engagement in cells, inhibitor, chemoproteomics; 20 mM): 3.3%

CC1CCCN1c1nccc(-c2cnn3ncccc23)n1 (stereo not drawn)
remaining binding (RPS6KA3 C-terminal kinase domain; binding, competition with immobilised ligand; 1 µM): 100%

COc1cc(Nc2c(C#N)cnc3cc(OCCCN4CCN(C)CC4)c(OC)cc23)c(Cl)cc1Cl
remaining signal (RPS6KA3; cell-free assay; 0.5 µM): 80.1%

FC(F)(F)Oc1cccc(-c2cnc3ccc(-c4ccncc4)nn23)c1
activity vs control (RPS6KA3; enzyme activity, inhibitor, radiometric; 1 µM): 105%

CCOCCn1cc(C(=O)Nc2ccc(-n3nc(-c4cccnc4)cc3C(F)(F)F)cn2)ccc1=O
remaining binding (RPS6KA3 C-terminal kinase domain; cell-free assay, competition with immobilised ligand; 1 µM): 87%

COc1cc2ncnc(Nc3ccc(Oc4ccccc4)cc3C)c2cc1OC
inhibition (RPS6KA3; enzyme activity, inhibitor; 1 µM): -8%

Cc1cnc(NC2CCOCC2)nc1-n1cnc(C(=O)NC(CN)c2cc(F)cc(Cl)c2)c1 (stereo not drawn)
remaining activity (RPS6KA3; enzyme activity, inhibitor, radiometric; 1 µM): 21%

CN(C)c1nccc(-c2cnc3ncccn23)n1
remaining binding (RPS6KA3 N-terminal kinase domain; binding, competition with immobilised ligand; 1 µM): 70%

O=C1NC(=O)c2cc(Nc3ccc(F)cc3)c(Nc3ccc(F)cc3)cc21
remaining signal (RPS6KA3; cell-free assay; 0.5 µM): 118%
